Reference: ChEMBL document CHEMBL1212899, “Strategies for recognition of stem-loop RNA structures by synthetic ligands: application to the HIV-1 frameshift stimulatory sequence” (J Med Chem, 2010)

Columns and labels:
Nucleic Acid [1] = test: Binding affinity to HIV1 frameshift-stimulating RNA by fluorescence titration; assay type: nucleic-acid assay, Human immunodeficiency virus 1
Summary of the method: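 5′-Cy3-labelled HIV-1 FSS RNA (400 or 500 nM) in 1X PBS pH 7.2 was heated to 65 °C for 4 min, then MgCl2 was added. Compound was titrated in over 100 nM–10 μM, with at least 10 min equilibration per step. Cy3 emission at 564.1 nm was dilution-corrected, and ΔFU was fit to a 1:1 model with ligand depletion to give KD. At least 2 titrations were run.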

[2] = Dissociation constant Kd of the compound; assay type: physicochemical
Nucleic Acid [3] = test: Binding affinity to HIV1 frameshift-stimulating RNA by fluorescence titration in presence of yeast tRNA; assay type: nucleic-acid assay, Human immunodeficiency virus 1
Summary of the method: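 Cy3-labelled HIV-1 FSS RNA was premixed with yeast total tRNA competitor (8 or 16 μM) in 1X PBS pH 7.2 with MgCl2, then titrated with compound. Fluorescence was read at 564.1 nm after at least 10 min equilibration per addition. Dilution-corrected ΔFU was fit to a 1-site ligand-depletion model for KD.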

[4] = Cytotoxicity against human fibroblast up to 10 uM; assay type: cell-based; settings: in the assay text read “up to 1 mM” for “up to 10 uM”
Summary of the method: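 Human fibroblasts were grown in DMEM with 5% FBS at 37 °C and 5% CO2, seeded at 3.2 × 10^4 cells/well, and grown 48 h to about 80% confluence. Cells were exposed to compound in DMEM for 24 h, with mitomycin C as control. MTT was added for 4 h, formazan was dissolved in isopropanol, and absorbance was read at 600 nm.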

Structure (SMILES) | Kd (Nucleic Acid [1]; read-out: Kd) | Kd [2] | Kd (Nucleic Acid [3]; read-out: Kd) | other results
CCc1nc2ccccc2cc1C(=O)N[C@@H](CSSC[C@H](NC(=O)c1cc2ccccc2nc1CC)C(=O)N1CCC[C@H]1C(=O)N[C@@H](Cc1ccccc1)C(=O)NCCCN)C(=O)N1CCC[C@H]1C(=O)N[C@@H](Cc1ccccc1)C(=O)NCCCN | 350 nM | 7880 nM | 200 nM | 
CCc1nc2ccccc2cc1C(=O)O | 290 nM |  |  | Kd (Nucleic Acid [3]): Not Active
C=CC[C@H](NC(=O)c1cc2ccccc2nc1CC)C(=O)N1CCC[C@H]1C(=O)N[C@@H](Cc1ccccc1)C(=O)NCCCN | 470 nM |  |  | Kd (Nucleic Acid [3]): Not Active
CCc1nc2ccccc2cc1C(=O)N[C@@H](C/C=C/C[C@H](NC(=O)c1cc2ccccc2nc1CC)C(=O)N1CCC[C@H]1C(=O)N[C@@H](Cc1ccccc1)C(=O)NCCCN)C(=O)N1CCC[C@H]1C(=O)N[C@@H](Cc1ccccc1)C(=O)NCCCN | 330 nM | 11200 nM | 390 nM | 
CCc1nc2ccccc2cc1C(=O)N[C@@H](C/C=C\C[C@H](NC(=O)c1cc2ccccc2nc1CC)C(=O)N1CCC[C@H]1C(=O)N[C@@H](Cc1ccccc1)C(=O)NCCCN)C(=O)N1CCC[C@H]1C(=O)N[C@@H](Cc1ccccc1)C(=O)NCCCN | 180 nM | 4660 nM | 260 nM | Activity [4]: Non-toxic
CCc1nc2ccccc2cc1C(=O)N[C@@H](CCCC[C@H](NC(=O)c1cc2ccccc2nc1CC)C(=O)N1CCC[C@H]1C(=O)N[C@@H](Cc1ccccc1)C(=O)NCCCN)C(=O)N1CCC[C@H]1C(=O)N[C@@H](Cc1ccccc1)C(=O)NCCCN | 1270 nM | 12300 nM | 1410 nM | 
Cc1nc2ccccc2cc1C(=O)N[C@@H](CSSC[C@H](NC(=O)c1cc2ccccc2nc1C)C(=O)N1CCC[C@H]1C(=O)N[C@@H](Cc1ccccc1)C(=O)NCCCN)C(=O)N1CCC[C@H]1C(=O)N[C@@H](Cc1ccccc1)C(=O)NCCCN | 430 nM |  |  | 
NCCCNC(=O)[C@H](Cc1ccccc1)NC(=O)[C@@H]1CCCN1C(=O)[C@H](CSSC[C@H](NC(=O)c1cnc2ccccc2c1)C(=O)N1CCC[C@H]1C(=O)N[C@@H](Cc1ccccc1)C(=O)NCCCN)NC(=O)c1cnc2ccccc2c1 | 650 nM |  |  | 
NCCCNC(=O)[C@H](Cc1ccccc1)NC(=O)[C@@H]1CCCN1C(=O)[C@@H](N)CSSC[C@H](N)C(=O)N1CCC[C@H]1C(=O)N[C@@H](Cc1ccccc1)C(=O)NCCCN |  |  |  | Kd (Nucleic Acid [1]): Not Active
CCc1nc2cc3c(cc2cc1C(=O)N[C@@H](CSSC[C@H](NC(=O)c1cc2cc4c(cc2nc1CC)OCO4)C(=O)N1CCC[C@H]1C(=O)N[C@@H](Cc1ccccc1)C(=O)NCCCN)C(=O)N1CCC[C@H]1C(=O)N[C@@H](Cc1ccccc1)C(=O)NCCCN)OCO3 | 1420 nM |  |  | 
NCCCNC(=O)[C@H](Cc1ccccc1)NC(=O)[C@@H]1CCCN1C(=O)[C@H](CSSC[C@H](NC(=O)c1ccc2c(c1)C(=O)c1ccccc1C2=O)C(=O)N1CCC[C@H]1C(=O)N[C@@H](Cc1ccccc1)C(=O)NCCCN)NC(=O)c1ccc2c(c1)C(=O)c1ccccc1C2=O | 230 nM |  |  | 
NC[C@@H]1O[C@H](O[C@H]2[C@@H](O)[C@H](O[C@@H]3[C@@H](O)[C@H](N)C[C@H](N)[C@H]3O[C@H]3O[C@H](CN)[C@@H](O)[C@H](O)[C@H]3N)O[C@@H]2CO)[C@H](N)[C@@H](O)[C@@H]1O [FRAMYCETIN] |  | 2600 nM |  | 
